Results as given in ChEMBL document CHEMBL1154894, “Paltolides A--C, anabaenopeptin-type peptides from the palau sponge Theonella swinhoei” (J Nat Prod, 2010).
Activity calls are given as the source filed them. The rule behind the calls is not given here. Numbered stars: 1 amine (or outer) side, 2 acyl side, 3 side chain; on linkers, the order of the positions; unused ones are H or OH. Bridge positions count the residues as written; N and C are the ends. Square brackets hold non-standard residues; d marks the D form. Peptide text beside a SMILES is read from it. X1 = O=C([C@H](Cc1c[nH]c2cc(Cl)c(O)cc12)N[*:1])[*:2]; NMeL = CN[C@@H](CC(C)C)C(=O)O; CO = O=C([*:1])[*:2]

Key:
HCT-116 = assay: Cytotoxicity against human HCT116 cells assessed as cell viability up to 100 ug/ml after 72 hrs by MTT assay; assay type: functional, cell-based
Procedure, shortened: (§1)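 MTT viability kit assay. Cells seeded at 2 × 10^4 per well and left to adhere 18 h. Exposed to compound for 24 h, then medium replaced or diluted 3-fold with fresh growth medium. Incubated a further 48 h before MTT read-out at A570. At least two separate experiments, each in duplicate.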

[1] = Cytotoxicity against african green monkey BSC1 cells assessed as cell viability up to 100 ug/ml after 72 hrs by MTT assay; assay type: cell-based; details: chlorocebus aethiops, bsc-1, 72 h; procedure, shortened: as §1
TZM = assay: Cytotoxicity against human TZM-bl cells assessed as cell viability up to 100 ug/ml after 72 hrs by MTT assay; assay type: functional, cell-based; procedure, shortened: as §1
[2] = system: Human immunodeficiency virus 1; assay: Antiviral activity against HIV1 expressing SF162 envelope assessed as inhibition of viral entry in human TZM-bl cells up to 100 ug/ml after 48 hrs by luciferase reporter gene assay; assay type: functional, organism-based
Procedure, shortened: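 Single-round HIV-1 neutralization in TZM-BL cells using virus pseudotyped with SF162 Envelope, under previously published conditions. At least two separate experiments, each run in duplicate.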

SMILES	Activity (HCT-116)	Activity [1]	Activity (TZM)	Activity [2]
CC(C)C[C@@H]1NC(=O)[C@H](C)NC(=O)[C@H](NC(=O)N[C@@H](CCCNC(=N)N)C(=O)O)CCCCNC(=O)[C@H](Cc2c[nH]c3ccc(O)cc23)NC(=O)[C@H](CC(C)C)N(C)C1=O [PALTOLIDE B]	inactive	Not Active	inactive	inactive
CC(C)C[C@@H]1NC(=O)[C@H](C)NC(=O)[C@H](NC(=O)N[C@@H](CCCNC(=N)N)C(=O)O)CCCCNC(=O)[C@H](Cc2c[nH]c3cc(Cl)c(O)cc23)NC(=O)[C@H](CC(C)C)N(C)C1=O ({Arg-CO}-[dK]AL[NMeL][X1]; lactam 1-C)	inactive	Not Active	inactive	inactive
CC(C)C[C@@H]1NC(=O)[C@H](C)NC(=O)[C@H](NC(=O)N[C@@H](CCCNC(=N)N)C(=O)O)CCCCNC(=O)[C@H](Cc2c[nH]c3ccccc23)NC(=O)[C@H](CC(C)C)NC1=O [PALTOLIDE A]	inactive	Not Active	inactive	inactive
CC(C)C[C@@H]1NC(=O)[C@H](C)NC(=O)[C@H](NC(=O)N[C@@H](CCCNC(=N)N)C(=O)O)CCCCNC(=O)[C@H](Cc2c[nH]c3cc(Br)ccc23)NC(=O)[C@H](CC(C)C)N(C)C1=O [PALTOLIDE C]	inactive	Not Active	inactive	inactive
